Measurements taken from ChEMBL document CHEMBL1126550, “Nanomolar-affinity, non-peptide oxytocin receptor antagonists” (J Med Chem, 1993).

Assays:
Vasopressin V2 receptor = Vasopressin V2 receptor (Rattus norvegicus, UniProt Q00788); experiment: Inhibition of radioligand [3H]-AVP binding to the vasopressin V2 receptor in rat kidney tissue
Summary of the method: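 [3H]AVP (80–90 Ci/mmol) at 2 nM competed on crude membranes from male rat kidney medulla (V2 sites). Equilibrium 30 min at 30 °C in 100 mM Tris-HCl, 5 mM MgCl2, 0.1% BSA, 50 μM PMSF, 50 μg/mL bacitracin, pH 8.0. Nonspecific binding with 10 μM unlabeled AVP. Glass-fiber filtration. IC50 by linear regression of % inhibition vs log concentration, seven concentrations.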

Rattus norvegicus [1] = experiment: Tested for inhibition of OT-stimulated uterine activity in the rat after an intravenous dose; type: functional
Oxytocin receptor [2] = biological target: T1, Oxytocin receptor (Rattus norvegicus, UniProt P70536); experiment: Tested against rat uterine OT receptor
T1 sequence (P70536 whole entry): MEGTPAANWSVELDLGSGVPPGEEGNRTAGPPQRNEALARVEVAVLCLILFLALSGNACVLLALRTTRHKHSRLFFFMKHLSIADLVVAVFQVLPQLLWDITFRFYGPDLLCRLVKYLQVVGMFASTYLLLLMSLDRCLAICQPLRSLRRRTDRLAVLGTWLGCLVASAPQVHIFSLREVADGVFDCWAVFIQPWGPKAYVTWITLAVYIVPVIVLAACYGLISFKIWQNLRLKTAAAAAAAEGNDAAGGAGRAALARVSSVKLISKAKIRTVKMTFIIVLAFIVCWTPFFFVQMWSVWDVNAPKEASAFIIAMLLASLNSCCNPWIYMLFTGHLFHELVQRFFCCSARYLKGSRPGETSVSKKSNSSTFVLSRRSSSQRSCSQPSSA
Summary of the method: (§1)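 Uteri taken from rats given diethylstilbestrol dipropionate (0.3 mg/kg ip, 18–24 h before), crude membranes. 1 nM [3H]OT (30–60 Ci/mmol), equilibrium 60 min at 22 °C in 50 mM Tris-HCl, 5 mM MgCl2, 0.1% BSA, pH 7.4. Nonspecific binding with 1 mM unlabeled OT. Filtered on glass fiber. Initial single-concentration screen, then IC50 from seven concentrations by linear regression.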

Oxytocin receptor [3] = biological target: T2, Oxytocin receptor (Homo sapiens, UniProt P30559); experiment: Tested against human uterine OT receptor
T2 sequence (P30559 whole entry): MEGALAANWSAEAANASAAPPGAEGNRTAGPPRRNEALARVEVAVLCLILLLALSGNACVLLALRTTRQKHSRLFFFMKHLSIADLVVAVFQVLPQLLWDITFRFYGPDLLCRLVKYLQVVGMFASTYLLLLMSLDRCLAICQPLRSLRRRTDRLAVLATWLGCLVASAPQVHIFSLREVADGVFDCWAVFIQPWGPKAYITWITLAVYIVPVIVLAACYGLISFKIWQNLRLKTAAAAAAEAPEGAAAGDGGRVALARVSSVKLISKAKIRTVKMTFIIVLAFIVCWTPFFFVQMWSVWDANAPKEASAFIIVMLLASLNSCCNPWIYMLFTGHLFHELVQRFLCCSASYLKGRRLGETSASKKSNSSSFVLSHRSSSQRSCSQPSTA

Vasopressin V1 receptor = Vasopressin V1 receptor (Rattus norvegicus, UniProt P48974+P30560); experiment: Inhibition of radioligand [3H]AVP binding to the vasopressin V1 receptor in rat liver tissue
Summary of the method: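 Crude membranes from male rat liver (V1 sites) competed with 1 nM [3H]AVP (80–90 Ci/mmol). Equilibrium 30 min, 30 °C, buffer 100 mM Tris-HCl, 5 mM MgCl2, 0.1% BSA, 50 μM PMSF, 50 μg/mL bacitracin, pH 8.0. 10 μM unlabeled AVP for nonspecific binding. Filtration through glass-fiber filters. IC50 from linear regression over seven concentrations.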

Rattus norvegicus [4] = species on record: Rattus norvegicus; experiment: Tested for antagonistic activity in isolated rat uterus; type: functional; settings: read-out: pA2 (converted)
Oxytocin receptor [5] = biological target: T1, Oxytocin receptor; experiment: Inhibition of radioligand [3H]oxytocin binding at the oxytocin (OT) receptor in rat uterine tissue; summary of the method: as §1

Sequence of Vasopressin V2 receptor (Q00788 whole entry): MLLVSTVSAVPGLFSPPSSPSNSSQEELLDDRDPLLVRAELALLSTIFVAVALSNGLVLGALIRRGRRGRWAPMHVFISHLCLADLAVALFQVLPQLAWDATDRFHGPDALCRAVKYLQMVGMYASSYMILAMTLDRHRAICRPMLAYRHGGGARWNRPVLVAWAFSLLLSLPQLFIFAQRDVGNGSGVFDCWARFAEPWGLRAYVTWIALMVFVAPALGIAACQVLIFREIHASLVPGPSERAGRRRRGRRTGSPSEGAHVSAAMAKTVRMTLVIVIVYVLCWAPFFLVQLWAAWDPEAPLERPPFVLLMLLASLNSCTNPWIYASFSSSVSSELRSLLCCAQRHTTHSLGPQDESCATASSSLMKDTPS

IC50 (Vasopressin V2 receptor) [µM] | Ki (Oxytocin receptor [2]) [µM] | Ki (Oxytocin receptor [3]) [µM] | IC50 (Vasopressin V1 receptor) [µM] | IC50 (Oxytocin receptor [5]) [µM] | SMILES | AD50 (Rattus norvegicus [1]) [mg/kg] | Kb (Rattus norvegicus [4]) [µM]
17 | 0.026 | 0.061 | 5.6 | 0.052 | CC1(C)[C@@H]2CC[C@@]1(CS(=O)(=O)N1CCC3(CCc4ccccc43)CC1)[C@@H](NC(=O)Cc1c[nH]cn1)C2 | 1.5 | 0.0117
1.4 |  |  | 0.42 | 0.013 | CC1(C)[C@@H]2CC[C@@]1(CS(=O)(=O)N1CCC3(CCc4ccccc43)CC1)[C@@H](N1C(=O)NC(Cc3c[nH]cn3)C1=O)C2 (stereo in doubt) |  | 
